# Most compounds without a hit are left out; they make up all but 5.5% or so of the library.
# PLAP act: PLAP enzyme activators, biochemical, luminescence, HTS; Alkaline phosphatase, placental type (Homo sapiens), P05187; purified PLAP enzyme, luminescent substrate read-out; active compounds read high; activation fold at 20 µM; hit rate 1.2% among 96,000; in the data active = activation fold above about 2
# Target sequence (P05187 whole entry, looked up): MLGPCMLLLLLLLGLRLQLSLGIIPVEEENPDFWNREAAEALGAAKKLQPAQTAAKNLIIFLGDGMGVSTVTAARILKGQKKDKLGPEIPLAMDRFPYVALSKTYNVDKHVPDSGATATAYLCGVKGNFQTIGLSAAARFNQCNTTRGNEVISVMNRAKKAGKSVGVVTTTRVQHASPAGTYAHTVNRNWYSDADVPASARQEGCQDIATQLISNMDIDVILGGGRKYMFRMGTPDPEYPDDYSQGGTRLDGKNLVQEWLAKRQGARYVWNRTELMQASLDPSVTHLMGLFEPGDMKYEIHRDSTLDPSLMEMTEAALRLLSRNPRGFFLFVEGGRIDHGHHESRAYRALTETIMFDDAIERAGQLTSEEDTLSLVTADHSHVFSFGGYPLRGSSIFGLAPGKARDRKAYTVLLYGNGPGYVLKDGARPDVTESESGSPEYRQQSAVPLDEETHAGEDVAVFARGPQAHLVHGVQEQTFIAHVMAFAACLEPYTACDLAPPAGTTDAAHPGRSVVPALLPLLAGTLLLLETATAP
# Ecoli WT expand: growth inhibitors of wild-type E. coli, primary screen, strain BW25113, expanded library, OD600; OD600 absorbance; growth inhibition, % at 100 µM; hit rate 0.15% among 98,000; AID 710, 2007;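 active = growth inhibition above about 50% at one test dose, limit read from the data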;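 also: growth measured after 20 h incubation at 37 °C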
# PostGolgi ctrl: growth inhibition of yeast control strain, primary screen, counter-screen for post-Golgi transport modulator project. efflux-deficient yeast background strain, growth absorbance A615, 16 h. inhibition, % at 10 µM. hit rate 5% among 98,000. AID 738, 2007
# HePTP inhibitor: inhibitors of human HePTP phosphatase, primary screen, biochemical, absorbance, leukemia target; Tyrosine-protein phosphatase non-receptor type 7 (Homo sapiens), P35236; recombinant HePTP phosphatase activity, OD absorbance; inhibition, % at 20 µM; hit rate 0.64% among 110,000; AID 521, 2006; in the data active = inhibition above about 50%
# PostGolgi yeast: phenotypic screen on post-Golgi transport, primary screen; AID 739, 2007; hit rate 0.9% among 98,000; inhibition, % at 10 µM; post-Golgi transport phenotypic cell assay;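 also: yeast cells grown in 1536-well plates; yeast grown about 18 h at 30C before absorbance read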
# Ecoli tolC: growth inhibitors of E. coli tolC mutant, primary screen, strain BW25113 ΔtolC::kan, 384-well; hit rate 2.2% among 65,000; AID 573, 2007; OD615; growth inhibition, % at 10 µM (by protocol);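 active = growth inhibition at or above a cutoff equal to the mean over every tested compound plus 3 SD, cut at about 60% in these data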;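 also: growth measured after 20 h incubation at 37 °C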
#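 test system = E. coli BW25113 ΔtolC::kan bacteria | medium = LB with kanamycin 50 µg/mL | signal = OD at 615 nm | schedule = 37 °C, 20 h exposure | evaluation = % inhibition of E. coli growth | compound dosing = one dose of 10 µM final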
# Numbers stand for hits; i = inactive; nt = no result shown. Rule as the data show it, unless noted: active = inhibition above about 30%; inactive = the rest.
SMILES,PLAP act,Ecoli WT expand,PostGolgi ctrl,HePTP inhibitor,PostGolgi yeast,Ecoli tolC
O=C(C1CCCO1)N1CCN(c2c3c(nc4cc(-c5ccc(F)cc5)nn24)CCC3)CC1 (stereo unspecified),i,i,i,i,i,i
O=C(OCc1ccccc1)c1cn(-c2ccccc2)nc1-c1ccncc1,i,i,37.0,nt,i,nt
Cc1ccc(S(=O)(=O)C(C#N)c2nc3ccccc3nc2N2CCCCC2)cc1 (stereo unspecified),i,nt,nt,i,nt,i
COc1ccc(/C=C2\SC(=S)N(NC(=O)c3ccccc3Br)C2=O)cc1OC,nt,nt,nt,i,nt,nt
COc1ccc(OC)c(C2=NOC(C(=O)Nc3ccccc3SC)C2)c1 (stereo unspecified),i,i,i,nt,i,nt
CCOC(=O)N/N=C\c1ccc([N+](=O)[O-])o1,i,100,i,nt,i,nt
COCCN(C(=O)Cc1cccs1)C(C(=O)NCc1ccc(OC)cc1)c1ccc(C(C)C)cc1 (stereo unspecified),2.6,i,i,nt,i,nt
O=C(Nc1ccc([N+](=O)[O-])cn1)c1cc(-c2ccc(Cl)c(Cl)c2)nc2ccccc12,nt,nt,nt,i,nt,nt
NC1=NC(c2ccc(Br)cc2)n2c(nc3ccccc32)N1 (stereo unspecified),2.2,i,i,i,i,i
CCOC(=O)CNC(=O)C(Cc1ccccc1)NS(=O)(=O)c1ccc2c(c1)CCC(=O)N2 (stereo unspecified),nt,nt,nt,i,nt,i
O=C(Nc1ccc2c(c1)OCO2)c1ccco1,nt,nt,nt,i,nt,nt
Clc1cccc(CSc2nnc(-c3c[nH]c4ccccc34)o2)c1,i,i,i,nt,i,nt
N=c1c2c(n(Cc3ccc(Cl)c(Cl)c3)c3c1CCC3)CCCC2,i,i,i,i,i,100
Cc1ccc(C)c(Cn2nnc3c(=O)[nH]c(C4CCN(C(=O)c5cccs5)CC4)nc32)c1,i,i,i,i,i,64
CCn1cc(C(=O)NN)c(=O)c2cc(F)c(N3CCCCC3)cc21,nt,nt,nt,i,nt,nt
Cn1c2c(c(=O)n(C)c1=O)C(C(F)(F)F)(C(F)(F)F)N=C(c1ccccc1Cl)N2,i,i,i,nt,31,nt
COC(=O)c1sc2nc(N3CCCCC3)c3c(c2c1N)CCCC3,i,i,i,nt,i,nt
O=C(CSc1nc2ccccc2[nH]1)OCN1C(=O)c2ccccc2C1=O,nt,nt,nt,i,nt,nt
C=CCn1c(N)c(C(=O)Nc2ccccc2)c2nc3ccccc3nc21,i,i,37,i,i,i
CC1(c2ccccc2)NC(=O)N(CC(=O)NC(=O)NCc2ccco2)C1=O (stereo unspecified),i,i,i,nt,i,nt
CCCC(=O)Nc1nc(-c2ccc3c(c2)OCCO3)cs1,i,i,i,i,i,i
N/C(Cc1ccc(Cl)cc1)=N\OC(=O)c1ccc2ccccc2c1,i,i,81.0,nt,i,nt
C=C(C)COc1ccc(-c2nc(N)ncc2-c2ccc(OC)cc2)c(O)c1,i,i,72,i,i,86
CCOc1ccc(-n2cnnn2)cc1S(=O)(=O)Nc1c(C)cccc1C,i,i,42.2,i,i,i
Oc1ccc(Br)cc1-c1cc(-c2ccco2)[nH]n1,i,i,79,nt,i,nt
SMILES,PLAP act,Ecoli WT expand,PostGolgi ctrl,HePTP inhibitor,PostGolgi yeast,Ecoli tolC
COc1ccc(C)cc1NC(=O)CN1CCN(S(=O)(=O)c2ccc(Br)cc2)CC1,i,i,46.3,i,i,i
COc1ccc(/C=N/NC(=O)c2nc(-c3ccccc3)cc(-c3ccccc3)n2)cc1OC,i,i,32,nt,i,nt
COc1ccc(OCc2nnc3n2N=C(c2ccc(C)cc2)CS3)cc1,i,i,i,i,i,i
CCNC(=S)NNC(=O)c1ccc(OC(F)F)cc1,2.3,i,i,nt,i,nt
CC(C)COc1ccc(C(=O)CCN2CCCCC2)cc1,i,i,44.1,i,i,i
Clc1ccc(-c2nn3c(-c4ccncc4)nnc3s2)c(Cl)c1,i,nt,nt,i,nt,i
Cc1cccc(CS(=O)(=O)Cc2ccc(C(=O)NCCCN3CCCC3)o2)c1,i,i,i,nt,32.6,nt
Cc1cc(C)c2cc(CN(CCO)Cc3nnnn3Cc3ccc(F)cc3)c(=O)[nH]c2c1,i,i,i,i,i,i
Cc1ccc(C)c(OCCOCCOc2ncnc3ccccc23)c1,nt,nt,nt,i,nt,nt
N#CCc1c(C#N)c(N)nc(N2CCN(c3ccc(F)cc3)CC2)c1C#N,i,i,47,nt,i,nt
CCCCC1(C)OC(=O)C(=Cc2ccc(N(C)C)cc2)C(=O)O1 (stereo unspecified),i,i,31,nt,i,nt
Cc1c(-n2c(O)c(C3=c4cc(Br)ccc4=NC3=O)sc2=S)c(=O)n(-c2ccccc2)n1C,nt,nt,nt,i,nt,nt
CCOc1ccccc1C(=O)N1c2ccccc2Sc2ccccc21,i,i,42,nt,i,nt
CCN(CC(O)Cn1c2ccccc2c2ccccc21)S(=O)(=O)c1ccc(C)cc1 (stereo unspecified),i,i,55,i,i,nt
CCCC(=O)c1ccc(N2CCOCC2)c(F)c1,2.1,i,i,i,i,i
O=[N+]([O-])c1ccccc1/C=N/N1CCN(Cc2ccc(Cl)cc2)CC1,nt,nt,nt,i,nt,nt
COc1ccc(C2CC(=O)C(C=NCCCN3CCOCC3)=C(O)C2)cc1 (stereo unspecified),i,i,39,i,i,i
O=C(NC1CCCCC1)c1sc(=S)n2c1[nH]c(=O)c1ccccc12,i,i,56,i,i,100
O=C(O)c1cccc(CN2C(=O)CSC2=O)c1,i,i,36,i,i,i
O=C(Nc1nc2ccccc2n1CCN1CCCCC1)c1ccco1,i,i,i,i,i,i
COc1cccc(OC)c1C(=O)NCC12CC3CC(C1)CC(CNC(=O)c1c(OC)cccc1OC)(C3)C2,nt,nt,nt,i,nt,nt
COc1ccc(NC(=O)CCc2nc(-c3ccc(C)cc3)no2)cc1Cl,i,i,i,i,i,i
Cc1ccccc1Cn1ccc(NC(=O)CCSc2nc(-c3ccco3)cc(C(F)(F)F)n2)n1,i,i,54,i,i,i
O=C(c1ccc2nc(N3CCOCC3)sc2c1)N1CCCC1,i,i,i,i,i,i
CC1CCN(CCOCCOc2ccc(F)cc2)CC1,nt,nt,nt,i,nt,nt
SMILES,PLAP act,Ecoli WT expand,PostGolgi ctrl,HePTP inhibitor,PostGolgi yeast,Ecoli tolC
O=S(=O)(NC1CCCCC1)c1cccc(-c2nnc(-c3ccccc3)o2)c1,i,i,31,i,i,i
CC(=O)C1=C(O)C(=O)N(CCN2CCNCC2)C1c1ccccc1F (stereo unspecified),nt,nt,nt,i,nt,nt
CCCCOc1ccc(C(=O)Nc2cc(-c3nc4ccccc4o3)ccc2OC)cc1,nt,nt,nt,i,nt,nt
COc1ccc(OC)c2c1sc(=NC(=O)c1cccc(N3C(=O)CCC3=O)c1)n2C,i,i,31,nt,i,nt
CCC(Oc1ccccc1)C(=O)Nc1ccccc1OC (stereo unspecified),i,i,31,i,i,i
C/C(=N\NC(=S)Nc1cccc(C)c1)c1ccccc1,i,i,33,nt,i,nt
O=[N+]([O-])c1ccccc1C=NN1CCN(c2ccc(Cl)cc2)CC1,nt,nt,nt,i,nt,nt
NS(=O)(=O)c1ccc(NC(=O)c2ccccc2I)cc1,nt,nt,nt,i,nt,nt
COC(CNS(=O)(=O)c1ccc(Cl)cc1)c1ccccc1 (stereo unspecified),nt,nt,nt,i,nt,nt
O=C(NC(c1ccccc1Cl)c1c(O)ccc2ccccc12)c1ccccc1 (stereo unspecified),nt,nt,nt,i,nt,nt
CC1=C(C(=O)OCCc2ccccc2)C(c2cccc(Cl)c2Cl)CC(=O)N1 (stereo unspecified),nt,nt,nt,i,nt,nt
COc1ccc(C)cc1NC(=O)CSc1nnc(COc2ccccc2)n1Cc1ccco1,i,i,i,i,i,76
C=CCNc1ncnc2c1[nH]c1ccc(C)cc12,i,82,i,i,i,90
O=C(CSc1nnc(-c2c[nH]c3ccccc23)o1)N(Cc1ccccc1)c1ccc(F)cc1,nt,i,52.8,i,i,i

# Bioassay records from PubChem.
